Experimental data reported in PMC5395305 (Bioorganic & medicinal chemistry letters, 2017).

Legend:
[1] = test system: bleomycin-induced dermal fibrosis; conditions: mice, 14 days of IP dosing, 100 mg/kg bid; cited from earlier work
[2] = test system: Rho/MRTF/SRF pathway (SRE.L promoter luciferase reporter); experiment: Inhibition of Gα12-stimulated SRE.Luciferase activity in HEK293T cells; assay type: cell-based
Outline: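 HEK293T cells were transfected with a luciferase reporter driven by the MRTF-selective SRE.L promoter. Reporter activity was Gα12-stimulated, and inhibition of luciferase signal by test compound was measured. Values are means of n ≥ 3.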

[3] = test system: bleomycin-induced dermal fibrosis; experiment: Bleomycin-induced dermal fibrosis in mice; assay type: in vivo; conditions: PO 50 mg/kg qd, 14 days, vs bleomycin treatment alone
Outline: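 Three groups of mice (n=8) were treated daily for 14 days. Controls received intracutaneous PBS. The bleomycin group received intracutaneous bleomycin with concurrent oral gavage of vehicle. The treated group received intracutaneous bleomycin with concurrent oral gavage of test compound at 50 mg/kg. Read-outs were dermal thickness and hydroxyproline content, each compared with bleomycin alone.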

[4] = Stability to incubation with mouse liver microsomes; assay type: in vitro ADME; conditions: relative to 1
[5] = test system: ACTA2 expression; experiment: ACTA2 mRNA expression; assay type: cell-based; conditions: Homo sapiens, Fibroblast, 24 h, read-out: ACTA2 (%ctrl), inhibition of ACTA2 expression (percent control), TGF-β-stimulated human dermal fibroblasts, 10 μM, 24 hrs, mean of n=3
[6] = test system: conjunctival fibrosis (scar tissue formation); conditions: preclinical model of conjunctival fibrosis; ref 18 (Yu-Wai-Man et al); cited from earlier work

In the case of `O=C(Nc1ccc(Cl)cc1)C1CCCN(C(=O)c2cccc(-c3ccco3)c2)C1` (centres unmarked) [Cmpd 1], the “Effect on development of bleomycin-induced dermal fibrosis” value [1] is given as “can attenuate the development of bleomycin-induced dermal fibrosis”.
With `C=C1CC(C(=O)Nc2ccc(Cl)cc2)CN(C(=O)c2cccc(-c3ccco3)c2)C1` (centres unmarked) [Cmpd 23] the “Improvement of SRE.L potency” value ([2]; relative to 5-carbonyl/parent series) was ~10 fold.
With `O=C(Nc1ccc(Cl)cc1)C1CN(C(=O)c2cccc(-c3ccncc3)c2)CC(F)(F)C1` (centres unmarked) [Cmpd 8f] the “Reduction of bleomycin-induced increase in dermal thickness” value [3] was −55% and the “Reduction of bleomycin-induced increase in hydroxyproline content” value [3] was −62%.
In the case of `CN(C(=O)C1CCCN(C(=O)c2cccc(-c3ccco3)c2)C1)c1ccc(Cl)cc1` (centres unmarked) [Cmpd 26], the “Reduction of SRE.L activity” value ([2]; relative to 1) is reported as 10 fold.
In the case of `O=C(Nc1ccc(Cl)cc1)C1CN(C(=O)c2cccc(-c3ccco3)c2)CC(F)(F)C1` (centres unmarked) [Cmpd 8a], the “Lengthening of half-time in MLM (factor)” value [4] is listed as “three”, the mrna remaining at 10 µM [5] is listed as 9% and the “Effect on scar tissue formation” value [6] is listed as “prevent scar tissue formation”.
